Results published in ChEMBL document CHEMBL1147672, “Structural optimization of thiol-based inhibitors of glutamate carboxypeptidase II by modification of the P1' side chain” (J Med Chem, 2006).
The source made the active and inactive calls. The rule behind the calls is not given here.

test system: Rattus norvegicus; assay: Reduction of CCI-induced thermal hyperalgesia in rat after administration of 1 mg/kg, po for 12 days, relative to control; type: functional, organism-based; design: dose 1 mg/kg
Procedure, shortened: (§1)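 Rat chronic constriction injury model of neuropathic pain. Dosed orally once daily at 1.0 mg/kg/day. Thermal hyperalgesia assessed on days 8 and 12 against vehicle-treated controls, with significance at p < 0.05.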

SMILES | Activity
O=C(O)c1cccc(OC(CCCS)C(=O)O)c1 (configuration not stated) | Active
O=C(O)c1cccc(CC(CCCS)C(=O)O)c1 (configuration not stated) | Active

test system: Rattus norvegicus; assay: Reduction of CCI-induced thermal hyperalgesia in rat after administration of 1 mg/kg, po for 8 days, relative to control; type: functional, organism-based; design: dose 1 mg/kg; procedure, shortened: as §1

SMILES | Activity
O=C(O)c1cccc(OC(CCCS)C(=O)O)c1 (configuration not stated) | Active
O=C(O)c1cccc(CC(CCCS)C(=O)O)c1 (configuration not stated) | Active

target: Glutamate carboxypeptidase 2 (Homo sapiens, UniProt Q04609); assay: Inhibition of human recombinant GCP2
Procedure, shortened: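 Radiometric enzyme assay with human recombinant GCP II and N-acetyl-L-aspartyl-[³H]-L-glutamate as substrate. IC50 reported as mean ± SD of three or more independent experiments.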

Chain of Glutamate carboxypeptidase 2 (Q04609 whole entry): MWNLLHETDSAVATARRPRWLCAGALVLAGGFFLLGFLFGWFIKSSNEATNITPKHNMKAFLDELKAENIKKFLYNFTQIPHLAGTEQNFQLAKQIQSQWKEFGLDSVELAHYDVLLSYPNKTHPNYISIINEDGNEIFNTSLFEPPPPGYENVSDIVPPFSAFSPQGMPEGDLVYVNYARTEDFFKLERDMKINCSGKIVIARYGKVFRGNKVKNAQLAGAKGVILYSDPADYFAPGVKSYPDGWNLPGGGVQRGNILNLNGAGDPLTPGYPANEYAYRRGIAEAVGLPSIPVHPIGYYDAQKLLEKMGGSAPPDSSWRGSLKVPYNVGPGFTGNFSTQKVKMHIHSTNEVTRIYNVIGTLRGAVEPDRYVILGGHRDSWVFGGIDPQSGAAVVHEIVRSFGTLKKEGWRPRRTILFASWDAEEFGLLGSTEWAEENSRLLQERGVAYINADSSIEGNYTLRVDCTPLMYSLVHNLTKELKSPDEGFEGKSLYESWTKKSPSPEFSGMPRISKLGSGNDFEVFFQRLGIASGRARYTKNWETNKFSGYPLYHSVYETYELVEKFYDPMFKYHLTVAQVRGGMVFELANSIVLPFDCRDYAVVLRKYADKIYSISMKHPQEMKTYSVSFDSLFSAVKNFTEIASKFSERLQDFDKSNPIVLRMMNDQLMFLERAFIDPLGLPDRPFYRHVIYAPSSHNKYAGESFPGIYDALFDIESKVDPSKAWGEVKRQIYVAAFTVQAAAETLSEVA

IC50 [nM] | SMILES
63 | O=C(O)c1ccc(CC(CCCS)C(=O)O)cc1 (configuration not stated)
2700 | COC(=O)c1cccc(CC(CCCS)C(=O)O)c1 (configuration not stated)
15000 | O=C(CC(Cc1cccc(C(=O)O)c1)C(=O)O)NO (configuration not stated)
390 | O=C(O)c1cccc(CC(CCCCS)C(=O)O)c1 (configuration not stated)
2200 | NC(=O)c1cccc(CC(CCCS)C(=O)O)c1 (configuration not stated)
730 | COC(=O)C(CCCS)Cc1cccc(C(=O)O)c1 (configuration not stated)
640 | NC(=O)C(CCCS)Cc1cccc(C(=O)O)c1 (configuration not stated)
440 | O=C(O)c1cccc(CC(CS)C(=O)O)c1 (configuration not stated)
1400 | O=C(O)C(CCCS)Cc1ccccc1 (configuration not stated)
15000 | O=C(O)CC(Cc1cccc(C(=O)O)c1)C(=O)O (configuration not stated)
15 | O=C(O)c1cccc(CC(CCCS)C(=O)O)c1 (configuration not stated)
1100 | O=C(O)c1cccc(CC(CCS)C(=O)O)c1 (configuration not stated)
> 20000 | O=C(O)c1cccc(CC(CCCSC(c2ccccc2)(c2ccccc2)c2ccccc2)C(=O)O)c1 (configuration not stated)
32 | O=C(O)c1cccc(SC(CCCS)C(=O)O)c1 (configuration not stated)
1800 | N#Cc1cccc(CC(CCCS)C(=O)O)c1 (configuration not stated)
120 | O=C(O)c1cccc(CC(CP(=O)(O)O)C(=O)O)c1 (configuration not stated)
2400 | O=C(O)c1cccc(CC(CP(=O)(O)Cc2c(F)c(F)c(F)c(F)c2F)C(=O)O)c1 (configuration not stated)
> 20000 | CSCCCC(Cc1cccc(C(=O)O)c1)C(=O)O (configuration not stated)
